Results taken from ChEMBL document CHEMBL4014338, “Discovery of Small Molecules as Multi-Toll-like Receptor Agonists with Proinflammatory and Anticancer Activities” (J Med Chem, 2017).

Tests used:
[1] = target: Toll-like receptor 4 (Homo sapiens, UniProt O00206); experiment: Agonist activity at human TLR4 expressed in HEK293 cells assessed as induction of NF-kB activation-mediated SEAP production after 24 hrs by HTS assay; format: cell-based
Outline: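 Stable HEK293 lines expressing a single hTLR plus a SEAP reporter, grown in DMEM/10% FBS with selective antibiotics. Seeded at 5 × 10^4 cells/well for 24 h at 37 °C, then treated 24 h. Supernatant mixed with QUANTI-Blue, 1 h at 37 °C, OD 620 nm. Cognate agonists: Pam3CSK4 (TLR2), poly I:C (TLR3), LPS (TLR4), FLA-BS (TLR5), R848 (TLR7). EC50 as mean ± SD.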

[2] = target: T1, Toll-like receptor 8 (Homo sapiens, UniProt Q9NR97); experiment: Agonist activity at human TLR8 expressed in HEK293 cells assessed as induction of NF-kB activation-mediated SEAP production after 24 hrs by HTS assay; format: cell-based
T1 sequence (Q9NR97 whole entry): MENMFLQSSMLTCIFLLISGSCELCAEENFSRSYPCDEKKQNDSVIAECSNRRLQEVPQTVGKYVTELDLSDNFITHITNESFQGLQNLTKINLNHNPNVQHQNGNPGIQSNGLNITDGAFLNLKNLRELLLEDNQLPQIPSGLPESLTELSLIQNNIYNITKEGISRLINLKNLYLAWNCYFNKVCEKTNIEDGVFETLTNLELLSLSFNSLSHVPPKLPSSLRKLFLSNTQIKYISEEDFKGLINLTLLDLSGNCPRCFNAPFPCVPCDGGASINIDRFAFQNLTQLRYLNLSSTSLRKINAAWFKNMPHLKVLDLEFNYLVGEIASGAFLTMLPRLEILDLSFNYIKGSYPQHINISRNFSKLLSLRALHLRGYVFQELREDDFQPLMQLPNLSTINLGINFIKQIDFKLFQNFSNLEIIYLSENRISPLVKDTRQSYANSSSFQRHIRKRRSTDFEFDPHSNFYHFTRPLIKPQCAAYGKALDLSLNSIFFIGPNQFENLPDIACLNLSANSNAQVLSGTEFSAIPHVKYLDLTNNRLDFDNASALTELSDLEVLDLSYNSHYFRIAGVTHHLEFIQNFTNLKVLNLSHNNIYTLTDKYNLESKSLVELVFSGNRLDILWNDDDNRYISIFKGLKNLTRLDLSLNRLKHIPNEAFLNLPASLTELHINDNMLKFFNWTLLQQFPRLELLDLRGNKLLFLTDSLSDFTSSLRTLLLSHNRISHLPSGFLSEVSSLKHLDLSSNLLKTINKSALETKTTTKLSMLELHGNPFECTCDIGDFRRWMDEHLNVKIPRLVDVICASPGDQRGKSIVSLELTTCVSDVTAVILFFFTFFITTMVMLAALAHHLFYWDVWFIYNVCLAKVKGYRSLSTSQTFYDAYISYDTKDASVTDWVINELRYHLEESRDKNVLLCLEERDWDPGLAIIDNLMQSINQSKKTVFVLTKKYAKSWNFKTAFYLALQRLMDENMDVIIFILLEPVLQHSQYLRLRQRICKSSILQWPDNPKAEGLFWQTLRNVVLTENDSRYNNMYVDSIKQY
Outline: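 HEK293 cells stably expressing human TLR8 or TLR9 plus an NF-κB-inducible SEAP reporter, seeded at 5 × 10^4 cells/well for 24 h, then treated for 24 h. Supernatant incubated with QUANTI-Blue at 37 °C for 1 h and OD read at 620 nm. Positive controls were R848 (TLR8) and ODN2006 (TLR9). EC50 reported as mean ± SD.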

[3] = target: T2, Toll-like receptor 3/8/9 (Homo sapiens) (UniProt O15455+Q9NR96+Q9NR97); experiment: Agonist activity at TLR3/TLR8/TLR9 in human THP1 cells assessed as increase in IL-6 mRNA level after 12 hrs by qRT-PCR method; format: cell-based
Outline: (§1)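 THP-1 cells (1.5 × 10^6/well) differentiated with PMA (20 nM) for 2 days, then 24 h in fresh RPMI 1640; nonadherent cells removed. Treated with indicated compound concentrations for 12 h, washed with PBS, and mRNA measured by qRT-PCR. Expressed as fold change versus untreated control, poly I:C (5 μg/mL) as reference. Mean ± SD of three independent experiments.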

[4] = target: T2, Toll-like receptor 3/8/9 (Homo sapiens); experiment: Agonist activity at TLR3/TLR8/TLR9 in human THP1 cells assessed as increase in IL-8 mRNA level after 12 hrs by qRT-PCR method; format: cell-based; outline: as §1
[5] = tested on: HMEC; experiment: Antiproliferative activity against HMEC after 24 hrs by WST1 assay; format: cell-based; settings: Homo sapiens
Outline: (§2)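 Cells seeded at 5 × 10^3/well and left 24 h, then given a concentration series for 24, 48 or 72 h. WST-1 reagent added and incubated at 37 °C for 30 min–2 h until color change; absorbance 450 nm. Growth inhibition = (1 − [sample − background]/[control − background]) × 100. IC50 mean ± SD, three cell preparations.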

[6] = tested on: HMEC; experiment: Antiproliferative activity against HMEC after 48 hrs by WST1 assay; format: cell-based; settings: Homo sapiens; outline: as §2
[7] = tested on: HMEC; experiment: Antiproliferative activity against HMEC after 72 hrs by WST1 assay; format: cell-based; settings: Homo sapiens; outline: as §2
[8] = tested on: HeLa; experiment: Induction of apoptosis in human HeLa cells at 10 to 40 uM after 24 hrs by Annexin V-FITC/propidium iodide staining based flow cytometry (reference value: 10%); format: functional
Outline: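 HeLa cells seeded at 3 × 10^5/well and attached 24 h, treated 24 h with 10, 20, 30 or 40 μM (DMSO or poly I:C 5 μg/mL as controls). Harvested with EDTA-free trypsin, washed twice in PBS, stained with annexin V-FITC/PI, and analyzed by flow cytometry. Early plus late apoptotic percentages reported as mean ± SD of three experiments.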

[9] = tested on: HeLa; experiment: Cell cycle arrest in human HeLa cells assessed as accumulation at G0/G1 phase at 20 uM after 24 hrs by propidium iodide staining based flow cytometry (reference value: 52%); format: functional
[10] = tested on: HeLa; experiment: Cell cycle arrest in human HeLa cells assessed as accumulation at S phase at 20 uM after 24 hrs by propidium iodide staining based flow cytometry (reference value: 31%); format: functional
[11] = tested on: HeLa; experiment: Cell cycle arrest in human HeLa cells assessed as accumulation at G2/M phase at 30 uM after 24 hrs by propidium iodide staining based flow cytometry (reference value: 17%); format: functional
[12] = tested on: HeLa; experiment: Cell cycle arrest in human HeLa cells assessed as accumulation at G2/M phase at 40 uM after 24 hrs by propidium iodide staining based flow cytometry (reference value: 17%); format: functional

T2 sequence (O15455 whole entry, looked up, one chain of several): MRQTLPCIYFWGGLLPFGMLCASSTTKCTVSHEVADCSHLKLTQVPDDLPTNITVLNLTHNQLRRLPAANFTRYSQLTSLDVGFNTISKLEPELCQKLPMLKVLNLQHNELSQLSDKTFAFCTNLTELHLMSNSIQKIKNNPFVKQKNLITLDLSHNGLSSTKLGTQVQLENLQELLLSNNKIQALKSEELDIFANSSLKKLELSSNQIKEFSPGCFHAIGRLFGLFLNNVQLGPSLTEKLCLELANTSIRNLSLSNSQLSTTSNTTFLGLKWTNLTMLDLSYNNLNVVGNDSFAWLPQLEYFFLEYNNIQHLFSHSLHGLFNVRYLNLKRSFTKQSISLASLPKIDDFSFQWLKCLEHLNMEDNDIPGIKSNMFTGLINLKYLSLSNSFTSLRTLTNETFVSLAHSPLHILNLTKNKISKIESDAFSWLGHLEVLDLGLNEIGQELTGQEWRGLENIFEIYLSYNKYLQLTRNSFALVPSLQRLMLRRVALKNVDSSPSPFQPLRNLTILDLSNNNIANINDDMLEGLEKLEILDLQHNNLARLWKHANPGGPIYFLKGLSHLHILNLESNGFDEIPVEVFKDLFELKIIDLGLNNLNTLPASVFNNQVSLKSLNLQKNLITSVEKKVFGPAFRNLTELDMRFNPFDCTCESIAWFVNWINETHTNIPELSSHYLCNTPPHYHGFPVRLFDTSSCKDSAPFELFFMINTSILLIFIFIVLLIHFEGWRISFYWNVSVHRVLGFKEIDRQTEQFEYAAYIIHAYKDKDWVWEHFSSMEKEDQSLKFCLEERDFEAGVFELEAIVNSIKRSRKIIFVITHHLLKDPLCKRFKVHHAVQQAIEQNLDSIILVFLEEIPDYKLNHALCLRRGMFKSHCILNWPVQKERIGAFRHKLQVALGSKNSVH
T2 sequence (Q9NR96 whole entry, looked up, one chain of several): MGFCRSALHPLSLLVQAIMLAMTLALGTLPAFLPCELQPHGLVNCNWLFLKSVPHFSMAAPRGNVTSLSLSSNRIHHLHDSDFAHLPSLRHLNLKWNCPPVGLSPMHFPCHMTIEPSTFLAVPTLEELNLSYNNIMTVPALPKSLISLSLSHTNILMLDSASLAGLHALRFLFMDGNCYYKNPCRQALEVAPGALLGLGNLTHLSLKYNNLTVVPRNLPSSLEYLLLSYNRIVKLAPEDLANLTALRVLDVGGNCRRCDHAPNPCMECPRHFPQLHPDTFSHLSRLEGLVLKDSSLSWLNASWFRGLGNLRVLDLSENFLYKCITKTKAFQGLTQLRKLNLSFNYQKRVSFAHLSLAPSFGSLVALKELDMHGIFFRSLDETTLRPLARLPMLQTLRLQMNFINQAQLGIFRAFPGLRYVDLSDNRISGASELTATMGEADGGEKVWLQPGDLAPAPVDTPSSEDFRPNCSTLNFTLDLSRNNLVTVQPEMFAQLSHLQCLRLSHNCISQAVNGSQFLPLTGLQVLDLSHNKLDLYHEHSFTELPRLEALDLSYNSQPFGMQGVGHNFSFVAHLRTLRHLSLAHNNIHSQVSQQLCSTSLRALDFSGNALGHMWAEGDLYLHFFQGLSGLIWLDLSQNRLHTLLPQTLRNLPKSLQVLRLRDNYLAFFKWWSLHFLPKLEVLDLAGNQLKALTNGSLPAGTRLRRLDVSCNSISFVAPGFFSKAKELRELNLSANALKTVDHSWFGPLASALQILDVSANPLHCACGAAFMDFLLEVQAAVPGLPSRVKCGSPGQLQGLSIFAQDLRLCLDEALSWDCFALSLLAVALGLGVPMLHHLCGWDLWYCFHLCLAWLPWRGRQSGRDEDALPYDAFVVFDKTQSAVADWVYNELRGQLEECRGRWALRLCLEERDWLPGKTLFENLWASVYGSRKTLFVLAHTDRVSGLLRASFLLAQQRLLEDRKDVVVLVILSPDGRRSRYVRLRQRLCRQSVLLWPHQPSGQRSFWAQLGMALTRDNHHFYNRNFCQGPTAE
Sequence of Toll-like receptor 4 (O00206 whole entry): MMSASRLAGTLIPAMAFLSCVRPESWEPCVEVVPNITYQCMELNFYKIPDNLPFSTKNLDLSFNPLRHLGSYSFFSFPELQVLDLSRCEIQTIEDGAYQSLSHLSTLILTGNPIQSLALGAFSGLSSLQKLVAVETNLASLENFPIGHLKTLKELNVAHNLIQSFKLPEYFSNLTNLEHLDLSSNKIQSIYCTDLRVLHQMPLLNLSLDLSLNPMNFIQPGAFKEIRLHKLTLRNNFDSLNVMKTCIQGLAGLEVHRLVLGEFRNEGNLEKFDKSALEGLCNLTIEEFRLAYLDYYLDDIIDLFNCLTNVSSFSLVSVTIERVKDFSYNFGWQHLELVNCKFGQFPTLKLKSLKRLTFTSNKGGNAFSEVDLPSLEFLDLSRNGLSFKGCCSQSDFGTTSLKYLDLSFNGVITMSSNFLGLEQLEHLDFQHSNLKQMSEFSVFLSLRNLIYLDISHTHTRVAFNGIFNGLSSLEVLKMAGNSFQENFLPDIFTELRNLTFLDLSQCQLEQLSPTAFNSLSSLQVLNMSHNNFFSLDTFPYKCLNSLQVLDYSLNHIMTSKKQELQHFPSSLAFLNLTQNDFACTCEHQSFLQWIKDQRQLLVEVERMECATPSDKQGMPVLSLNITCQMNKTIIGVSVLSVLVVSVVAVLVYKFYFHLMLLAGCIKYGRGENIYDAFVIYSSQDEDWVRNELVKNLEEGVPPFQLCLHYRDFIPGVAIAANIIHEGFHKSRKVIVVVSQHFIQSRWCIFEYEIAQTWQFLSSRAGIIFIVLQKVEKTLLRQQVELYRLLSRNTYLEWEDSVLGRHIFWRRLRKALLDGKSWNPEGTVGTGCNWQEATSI

For `O=[N+]([O-])c1ccc(COc2cc3c(cc2OCc2ccc([N+](=O)[O-])cc2)OC2(C=C3)CCOCC2)cc1`, the EC50 [1] was > 100 µM, the EC50 [2] was 13.4 µM and the Activity [3] was “Dose-dependent effect”. For the same molecule, the Activity [4] was “Dose-dependent effect”, the IC50 [5] was > 100 µM and the IC50 [6] was > 100 µM. The IC50 [7] was 79.5 µM, the Activity [8] was 17% and the Activity [9] was 43%. It also gave an Activity [10] of 37%, an Activity [11] of 20% and an Activity [12] of 19%.
